17 compounds from ChEMBL document CHEMBL1764963, “In vitro and QSAR studies of cucurbitacins on HepG2 and HSC-T6 liver cell lines” (Bioorg Med Chem, 2011) can be followed below.

Each structure is given as a SMILES string. The source made the active and inactive calls. The calls are words filed in the database; no cut-off is given here.

In assay [1] the test system is HepG2. The assay can be described thus: Cytotoxicity against human HepG2 cells after 24 hrs assessed as inhibition of cell viability by MTT assay. The class given is cell-based. As to conditions: Homo sapiens, HepG2, 24 h. Background: Tetrazolium assays rely on reduction of a dye to a coloured formazan, in cell work by metabolically active cells.
Assay [2] concerns HepG2. As to the kind of experiment: Hepatoprotective activity in human HepG2 cells assessed as inhibition of CCl4-induced toxicity after 24 hrs by MTT assay. Format: functional, cell-based. As to conditions: for EC50: Homo sapiens, HepG2, 24 h. Also on record: Activity: scale not given: the % may be the effect or the level left.
In assay [3] the test system is HepG2. The assay can be described thus: Ratio of IC50 to EC50 for hepatoprotective activity in human HepG2 cells. Format: functional.
Assay [4] is described as follows: Cytotoxicity against rat HSC-T6 cell after 24 hrs by MTT assay. The class given is cell-based. As to conditions: Rattus norvegicus, HSC-T6, 24 h.
Assay [5] in a line: Antiproliferative activity against serum-stimulated rat HSC-T6 cells after 24 hrs by MTT assay. Format: functional, cell-based. As to conditions: HSC-T6, 24 h.
The nature of assay [6]: Ratio of IC50 to EC50 for antiproliferative activity in rat HSC-T6 cells. Format: functional.
Assay [7] relates to HepG2. As to the kind of experiment: Hepatoprotective activity in human HepG2 cells assessed as protection against cell damage after 24 hrs by MTT assay. Format: functional.
Assay [8] deals with HeLa. As to the kind of experiment: Cytotoxicity against human HeLa cells after 24 hrs by MTT assay. Format: functional, cell-based.
In assay [9] the test system is HepG2. As to the kind of experiment: Ratio of IC50 for human HepG2 cells to IC50 for human HeLa cells. Put shortly:
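Both lines (HepG2 grown 10 days, HeLa 7 days, in EMEM/10% FBS) seeded 24 h in 2% FBS at 30,000 and 15,000 cells/ml. Five-fold serial dilutions over 5 wells for 24 h. Viability by MTT at 570 nm versus cell-free and untreated controls. IC50 derived from log IC50. Ratio taken of the two IC50 values.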

The subject of assay [10] is HepG2. The assay can be described thus: Hepatoprotective activity in human HepG2 cells assessed as inhibition of CCl4-induced toxicity at 12.5% IC50 after 24 hrs by MTT assay. The class given is functional, cell-based. Summed up:
(§1)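 HepG2 cells grown 10 days in EMEM with 10% FBS, then seeded 24 h at 30,000 cells/ml in 2% FBS. Test agent added together with CCl4 (4.5 x 10^-3 M) for 24 h. Silybin was tested at 1–200 uM. Cucurbitacins were tested at 0.5 and […] their IC50, then at 0.13 and 0.06. MTT read at 570 nm. % protection calculated against CCl4-only and media-only controls. Three experiments, ≥3 replicates each.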

For assay [11], the system named is HepG2. As to the kind of experiment: Hepatoprotective activity in human HepG2 cells assessed as inhibition of CCl4-induced toxicity at 6.25% IC50 after 24 hrs by MTT assay. Format: functional, cell-based. Summed up: as §1

With `CC(C)(O)/C=C/C(=O)[C@](C)(O)[C@H]1[C@H](O)C[C@@]2(C)[C@@H]3CC=C4[C@@H](CC(=O)[C@@H](O)C4(C)C)[C@]3(C)C(=O)C[C@]12C`, the IC50 (usually the point on the concentration scale where inhibition reaches its midpoint) in assay [1] turned out to be 80.3 µM; in assay [4] it was 8.7 µM. Moreover, in assay [2], the “inhibition (INH)” value turned out to be 74%. The results for the EC50 in [2] and in [5] were 13.8 µM and 0.06 µM, respectively. Also, the figures for the “Ratio IC50/EC50” value in [3] and in assay [6] were 6 and 137, respectively. Besides, the Activity in assay [7] is 40%.

In the case of `CC(C)(O)/C=C/C(=O)[C@](C)(O)[C@H]1[C@H](O)C[C@@]2(C)[C@@H]3CC=C4[C@@H](C=C(O)C(=O)C4(C)C)[C@]3(C)C(=O)C[C@]12C` [CUCURBITACIN I], the IC50 in assay [1] came out at 15.8 µM; in [4], 3.6 µM. The “inhibition (INH)” value in assay [2] stood at 74%. The EC50 – broadly, the concentration giving half of the maximal effect – in assay [2] is 3.16 µM; in assay [5] it was 0.02 µM. Besides, the “Ratio IC50/EC50” value in [3] was 5; in [6], 150. Moreover, the Activity in assay [7] is recorded as 40%.

In the case of `CCOC1=C[C@@H]2C(=CC[C@@H]3[C@@]2(C)C(=O)C[C@]2(C)[C@@H]([C@@](C)(O)C(=O)/C=C/C(C)(C)OC(C)=O)[C@H](O)C[C@@]32C)C(C)(C)C1=O`, the IC50 was 5.1 µM in [1], 1.1 µM in assay [8] and 3.5 µM in assay [4]. In addition, the Activity in [2] is under 50%; in assay [7] it was 40%. The “Ratio IC50” value in assay [9] is given as 5. The same compound registered an EC50 in assay [5] of 0.27 µM. In addition, the “Ratio IC50/EC50” value in assay [6] amounted to 13.

In the case of `COC1=C[C@@H]2C(=CC[C@@H]3[C@@]2(C)C(=O)C[C@]2(C)[C@@H]([C@@](C)(O)C(=O)/C=C/C(C)(C)OC(C)=O)[C@H](O)C[C@@]32C)C(C)(C)C1=O`, the IC50 in [1] was 12 µM; in assay [4], 2.83 µM. For the same compound, the EC50 in assay [2] is 2.4 µM; in [5], 0.08 µM. Further, the “Ratio IC50/EC50” value in [3] turned out to be 5; in assay [6], 35. In addition, the Activity in [7] was 40%.

Consider `CCCOC1=C[C@@H]2C(=CC[C@@H]3[C@@]2(C)C(=O)C[C@]2(C)[C@@H]([C@@](C)(O)C(=O)/C=C/C(C)(C)OC(C)=O)[C@H](O)C[C@@]32C)C(C)(C)C1=O`, for which the inhibition result in assay [10] and in assay [11] was “inactive” each time. Also, the IC50 in assay [8] is 1.4 µM; in assay [4], 2.75 µM. This compound also showed an EC50 in [5] of 0.34 µM. Besides, the Activity in [7] was 40%.

Turning to `CC(C)(O)/C=C/C(=O)[C@](C)(O)[C@H]1[C@H](O)C[C@@]2(C)[C@@H]3CC=C4[C@@H](C[C@H](O)C(=O)C4(C)C)[C@]3(C)C(=O)C[C@]12C` [CUCURBITACIN D], the IC50 in [1] was determined as 77.3 µM; in assay [8], 0.7 µM; in assay [4], 26 µM. In assay [2], the “inhibition (INH)” value turned out to be 74%. For the same compound, the EC50 worked out at 9 µM in [2] and 0.07 µM in [5]. The figures for the “Ratio IC50/EC50” value in [3] and in assay [6] were 9 and 379, respectively. The “Ratio IC50” value in assay [9] turned out to be 107. For the same compound, the Activity in assay [7] amounted to 40%.

For `COC1=C[C@@H]2C(=CC[C@@H]3[C@@]2(C)C(=O)C[C@]2(C)[C@@H]([C@@](C)(O)C(=O)CCC(C)(C)O)[C@H](O)C[C@@]32C)C(C)(C)C1=O`, in [2], the “inhibition (INH)” value came to 74% and the EC50 was determined as 5 µM. It took 6.7 µM to reach half-maximal inhibition in [4] (IC50). This compound yielded an EC50 in [5] of 0.18 µM. In addition, the Activity in assay [7] was determined as 40%.

Consider `COC1=C[C@@H]2C(=CC[C@@H]3[C@@]2(C)C(=O)C[C@]2(C)[C@@H]([C@@](C)(O)C(=O)/C=C/C(C)(C)O)[C@H](O)C[C@@]32C)C(C)(C)C1=O`, for which the IC50 was determined as 15 µM in assay [1] and 6.37 µM in assay [4]. For the same compound, the “inhibition (INH)” value in assay [2] worked out at 74%. The EC50 in assay [2] amounted to 5.25 µM; in assay [5], 0.11 µM. Besides, the “Ratio IC50/EC50” value in assay [3] is reported as 3; in assay [6], 60. Further, in assay [7], the Activity amounted to 40%.

Turning to `CC(C)OC1=C[C@@H]2C(=CC[C@@H]3[C@@]2(C)C(=O)C[C@]2(C)[C@@H]([C@@](C)(O)C(=O)/C=C/C(C)(C)O)[C@H](O)C[C@@]32C)C(C)(C)C1=O`, the IC50 in assay [1] was determined as 7.33 µM; in assay [4], 2.53 µM. Besides, the Activity in assay [2] is under 50%; in [7] it was 40%. In addition, a half-maximal response in assay [5] (EC50) required 0.25 µM. In assay [6], the “Ratio IC50/EC50” value came to 10.

Take `CCOC1=C[C@@H]2C(=CC[C@@H]3[C@@]2(C)C(=O)C[C@]2(C)[C@@H]([C@@](C)(O)C(=O)/C=C/C(C)(C)O)[C@H](O)C[C@@]32C)C(C)(C)C1=O`: the Activity is recorded as under 50% in assay [2] and 40% in assay [7]. In addition, half-maximal inhibition in assay [4] (IC50) required 3.53 µM. In assay [5], this compound gave an EC50 of 0.34 µM.

Take `CC(=O)OC(C)(C)/C=C/C(=O)[C@](C)(O)[C@H]1[C@H](O)C[C@@]2(C)[C@@H]3CC=C4[C@@H](C=C(OC(C)C)C(=O)C4(C)C)[C@]3(C)C(=O)C[C@]12C`: the IC50 came to 4.27 µM in [1] and 2.5 µM in [4]. The compound further registered an EC50 in assay [5] of 0.32 µM. Further, in assay [6], the “Ratio IC50/EC50” value came out at 8. For the same compound, the Activity in assay [7] was determined as 40%.

For `CCCOC1=C[C@@H]2C(=CC[C@@H]3[C@@]2(C)C(=O)C[C@]2(C)[C@@H]([C@@](C)(O)C(=O)/C=C/C(C)(C)O)[C@H](O)C[C@@]32C)C(C)(C)C1=O`, the IC50 came to 5 µM in [1] and 2.47 µM in assay [4]. Also, the Activity in assay [2] is on record as under 50%; in assay [7], 40%. The EC50 in assay [5] amounted to 0.33 µM. Moreover, the “Ratio IC50/EC50” value in assay [6] amounted to 8.

For the compound `COC1=C[C@@H]2C(=CC[C@@H]3[C@@]2(C)C(=O)C[C@]2(C)[C@@H]([C@@](C)(O)C(=O)/C=C/C(C)(C)OC(C)=O)[C@H](OC(C)=O)C[C@@]32C)C(C)(C)C1=O`, the IC50 in assay [1] worked out at 26 µM; in assay [8], 3.2 µM; in assay [4], 11.5 µM. Further, the figures for the EC50 in [2] and in assay [5] were 5.2 µM and 0.91 µM, respectively. In addition, the entries for the “Ratio IC50/EC50” value in [3] and in assay [6] were 5 and 13, respectively. In addition, the “Ratio IC50” value in [9] is 8. Moreover, in [7], the Activity stood at 40%.

Regarding `CC(=O)OC(C)(C)/C=C/C(=O)[C@](C)(O)[C@H]1[C@H](O)C[C@@]2(C)[C@@H]3CC=C4[C@@H](C=C(O[C@@H]5O[C@H](CO)[C@@H](O)[C@H](O)[C@H]5O)C(=O)C4(C)C)[C@]3(C)C(=O)C[C@]12C`, the IC50 was determined as 227 µM in assay [1], 37 µM in assay [8] and 102 µM in assay [4]. In addition, the EC50 is 45.3 µM in [2] and 3.28 µM in assay [5]. In addition, the “Ratio IC50/EC50” value came to 5 in assay [3] and 31 in assay [6]. Further, the “Ratio IC50” value in assay [9] was determined as 6. Besides, the Activity in [7] is recorded as 40%.

As to `CC(C)(O)/C=C/C(=O)[C@](C)(O)[C@H]1[C@H](O)C[C@@]2(C)[C@@H]3CC=C4[C@@H](C=C(O[C@@H]5O[C@H](CO)[C@@H](O)[C@H](O)[C@H]5O)C(=O)C4(C)C)[C@]3(C)C(=O)C[C@]12C`, the IC50 was found to be 390 µM in assay [1] and 256 µM in assay [4]. Besides, the EC50 was determined as 195 µM in assay [2] and 4.15 µM in assay [5]. Besides, the “Ratio IC50/EC50” value in assay [3] stood at 2; in assay [6] it was 62. In addition, the Activity in assay [7] was determined as 40%.

Take `CC(=O)OC(C)(C)/C=C/C(=O)[C@](C)(O)[C@H]1[C@H](O)C[C@@]2(C)[C@@H]3CC=C4[C@H](C[C@H](O)C(=O)C4(C)C)[C@]3(C)C(=O)C[C@]12C` [CUCURBITACIN B]: the IC50 is 27.7 µM in assay [1], 0.8 µM in assay [8] and 4.42 µM in [4]. The EC50 in assay [2] turned out to be 10.5 µM; in assay [5], 0.02 µM. The entries for the “Ratio IC50/EC50” value in [3] and in assay [6] were 3 and 205, respectively. Besides, in assay [9], the “Ratio IC50” value was 37. Further, the Activity in assay [7] was determined as 40%.

In the case of `CC(=O)OC(C)(C)/C=C/C(=O)[C@](C)(O)[C@H]1[C@H](O)C[C@@]2(C)[C@@H]3CC=C4[C@@H](C=C(O)C(=O)C4(C)C)[C@]3(C)C(=O)C[C@]12C` [CUCURBITACIN E], the IC50 in assay [1] came to 15.2 µM; in assay [8] it was 0.1 µM. Moreover, the “inhibition (INH)” value in assay [2] is 74%. For the same compound, the EC50 in assay [2] came out at 3.2 µM; in assay [5] it was 0.04 µM. In [7], the Activity was 40%.
